Source: PMC7486978 (Molecular pharmaceutics, 2019)
Bridge positions count the residues as written; N and C are the ends. Peptide text beside a SMILES is read from it. * marks the point of attachment. NOTA(2S-Bn(4-NHCS)) = O=C(O)CN1CCN(CC(=O)O)C[C@H](Cc2ccc(NC(=S)*)cc2)N(CC(=O)O)CC1

Key:
in vivo = assay type: in vivo, BALB/c nude mice; settings: female, BALB/c nude, mouse, in vivo, total radioactivity
MCF-7 xenograft mice = assay: in vivo; assay type: in vivo, BALB/c nude mice; settings: for tumor uptake (biodistribution): no blocking, mean ± SD
[1] = In vitro stability in PBS; assay type: physicochemical; settings: PBS pH 7.4, 37 °C, 2 h, 14.8 MBq; analytical radio-HPLC
How it was run: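 ⁶⁸Ga-labelled test compound was prepared by heating precursor with [⁶⁸Ga]GaCl₃ in sodium acetate buffer (final pH about 4.0) at 90 °C for 5 min and used unpurified. Tracer (14.8 MBq) was held in PBS pH 7.4 at 37 °C for 2 h.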

MCF-7 cells = assay: In vitro cell uptake and blocking study; assay type: cell-based, human; settings: 100 times excess (100 pmol) nonradioactive RGD, NGR, RGD+NGR or NGR-RGD 15 min in advance; 2 h at 37 °C
MCF-7 tumor xenograft = assay: Small-animal PET/CT imaging, ROI tumor uptake; assay type: in vivo, BALB/c nude mice; settings: MCF-7 xenograft, 30 min p.i., n = 4
[2] = tested on: MDA-MB-231 tumor xenograft; assay: Small-animal PET/CT imaging, ROI tumor uptake; assay type: in vivo, BALB/c nude mice; settings: MDA-MB-231 xenograft, 30 min p.i., 6.5–9 MBq; n = 4
[3] = tested on: MDA-MB-468 tumor xenograft; assay: Small-animal PET/CT imaging, ROI tumor uptake; assay type: in vivo, BALB/c nude mice; settings: MDA-MB-468 xenograft, 30 min p.i., 6.5–9 MBq; n = 4
MX-1 tumor xenograft = assay: Small-animal PET/CT imaging, ROI tumor uptake; assay type: in vivo, BALB/c nude mice; settings: MX-1 xenograft, 30 min p.i., 6.5–9 MBq; n = 4
[4] = tested on: MDA-MB-231 xenograft mice; assay: Post-imaging biodistribution; assay type: in vivo, BALB/c nude mice; settings: 1 h p.i., mean ± SD, n = 4
How it was run: (§1)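 Female BALB/c nude mice were injected s.c. in the right shoulder with 1.0 × 10⁷ cells (MDA-MB-231/MDA-MB-468 grown in L-15 without CO₂; MX-1 in high-glucose DMEM, 10% FBS, 5% CO₂). They were used at tumor size 0.8–1.0 cm and given ⁶⁸Ga-labelled test compound (6.5–9 MBq, 125 μL) by tail vein. PET/CT under 2.0% isoflurane ran at 30 min. Mice were euthanized at 1 h; tissues weighed, γ-counted, decay-corrected %ID/g, mean ± SD.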

[5] = tested on: MDA-MB-468 xenograft mice; assay: Post-imaging biodistribution; assay type: in vivo, BALB/c nude mice; settings: 1 h p.i., mean ± SD, n = 4
How it was run: as §1

MX-1 xenograft mice = assay: Post-imaging biodistribution; assay type: in vivo, BALB/c nude mice; settings: 1 h p.i., mean ± SD, n = 4
How it was run: as §1

[6] = MCF-7 xenograft mice, 1 h p.i., n = 4

Molecule | tissue uptake at 1 h (in vivo) [%ID/g] | tumor uptake (biodistribution) (MCF-7 xenograft mice; [6]) [%ID/g] | proportion of the intact tracer [1] | uptake by MCF-7 cells when pretreated with excess of blocking agents (MCF-7 cells) | tumor uptake (PET ROI), blocked by NGR (MCF-7 tumor xenograft; coinjected unlabeled NGR 20 mg/kg) [%ID/g] | tumor uptake (PET ROI), blocked by NGR-RGD (MCF-7 tumor xenograft; coinjected unlabeled NGR-RGD 20 mg/kg) [%ID/g] | tumor uptake (PET ROI), blocked by RGD (MCF-7 tumor xenograft; coinjected unlabeled RGD 20 mg/kg) [% ID/g] | tumor uptake (PET ROI), blocked by RGD+NGR (MCF-7 tumor xenograft; coinjected unlabeled RGD+NGR 20 mg/kg) [%ID/g] | tumor uptake (PET ROI) (MCF-7 tumor xenograft; comparison of tumor types (Figure 5B)) [%ID/g] | tumor uptake (PET ROI) [2] [%ID/g] | tumor uptake (PET ROI) [3] [%ID/g] | tumor uptake (PET ROI) (MX-1 tumor xenograft) [%ID/g] | tumor uptake (biodistribution), blocked with NGR-RGD (MCF-7 xenograft mice; MCF-7 xenograft mice, 1 h p.i., coinjection of excess unlabeled NGR-RGD, n = 4) [%ID/g] | tumor uptake (biodistribution), blocked with NGR (MCF-7 xenograft mice; MCF-7 xenograft mice, 1 h p.i., coinjection of excess unlabeled NGR, n = 4) [%ID/g] | tumor uptake (biodistribution), blocked with RGD+NGR (MCF-7 xenograft mice; MCF-7 xenograft mice, 1 h p.i., coinjection of excess unlabeled RGD+NGR, n = 4) [%ID/g] | tumor uptake (biodistribution), blocked with RGD (MCF-7 xenograft mice; MCF-7 xenograft mice, 1 h p.i., coinjection of excess unlabeled RGD, n = 4) [%ID/g] | accumulation in the kidneys (biodistribution) (MCF-7 xenograft mice; mouse, in vivo, 1 h) [%ID/g] | tumor uptake (biodistribution) [4] [%ID/g] | tumor uptake (biodistribution) [5] [%ID/g] | tumor uptake (biodistribution) (MX-1 xenograft mice) [%ID/g]
N=C(N)NCCC[C@@H]1NC(=O)CNC(=O)[C@H](CC(N)=O)NC(=O)[C@H](CCCCNC(=S)Nc2ccc(C[C@H]3CN(CC(=O)O)CCN(CC(=O)O)CCN3CC(=O)O)cc2)NC(=O)CC[C@@H](C(N)=O)NC1=O [^68Ga-NGR, metal not drawn, reference compound] (K(NOTA(2S-Bn(4-NHCS)))NGRE-NH2; lactam N-5; C-terminus assumed) | 0.87 ± 0.04 | 0.14 ± 0.04 |  |  |  |  |  |  |  |  |  |  |  |  |  |  |  |  |  | 
c(RGDyK)-PEG4-NOTA-click-PEG4-c(CNGRC) (bicyclic or more) [^68Ga-NGR-RGD] |  | 1.02 ± 0.16 | exceeded 95% | decreased significantly | 0.80 ± 0.03 | 0.28 ± 0.06 | 0.37 ± 0.05 | 0.31 ± 0.03 | 1.03 ± 0.08 | 1.04 ± 0.06 | 0.76 ± 0.10 | 0.41 ± 0.08 | 0.16 ± 0.04 | 0.67 ± 0.02 | 0.20 ± 0.07 | 0.17 ± 0.04 | 2.52 ± 0.30 | 0.53 ± 0.05 | 0.28 ± 0.04 | 0.20 ± 0.03
